Measurements taken from ChEMBL document CHEMBL4190353, “Synthesis, structure-activity relationships and preliminary mechanism of action of novel water-soluble 4-quinolone-3-carboxamides as antiproliferative agents” (Eur J Med Chem, 2017).
The source made the active and inactive calls. The calls are words filed in the database; no cut-off is given here.

Assays:
BGC-823 = experiment: Cytotoxicity against human BGC823 cells assessed as reduction in cell viability incubated for 24 hrs by MTT assay; type: functional, cell-based; conditions: BGC-823, 24 h
How it was run: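 Cells were kept in McCoy's 5A with 10% fetal bovine serum, streptomycin and 100 units·mL⁻¹ penicillin at 37 °C under 5% CO₂/95% air. Viability was read by MTT optical density. IC50 is the concentration that lowers optical density by 50% relative to untreated cells. Values are means with SD of at least three independent determinations.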

RKO = experiment: Cytotoxicity against human RKO cells assessed as reduction in cell viability incubated for 24 hrs by CCK8 assay; type: functional, cell-based
How it was run: (§1)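 Cells were seeded at 3×10^4 per well, grown 24 h, then exposed to increasing concentrations for 24 h. CCK-8 reagent was added for 1 h at 37 °C and absorbance was read at 450 nm. Cells were kept in McCoy's 5A with 10% FBS, and n=3.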

HCT-116 [1] = experiment: Induction of apoptosis in human HCT116 cells assessed as viable cells level at 4 uM incubated for 24 hrs by Annexin V-FITC/PI staining based cytometry (reference value: 96.6%); type: functional
HCT-116 [2] = experiment: Induction of apoptosis in human HCT116 cells assessed as early apoptotic cells level at 4 uM incubated for 24 hrs by Annexin V-FITC/PI staining based cytometry (reference value: 1.3%); type: functional
HCT-116 [3] = experiment: Induction of apoptosis in human HCT116 cells assessed as late apoptotic cells level at 4 uM incubated for 24 hrs by Annexin V-FITC/PI staining based cytometry (reference value: 0.5%); type: functional
HCT-116 [4] = experiment: Induction of apoptosis in human HCT116 cells assessed as necrotic cells level at 4 uM incubated for 24 hrs by Annexin V-FITC/PI staining based cytometry (reference value: 1.6%); type: functional
HCT-116 [5] = experiment: Induction of apoptosis in human HCT116 cells assessed as G1 phase cells level at 4 uM incubated for 24 hrs by […]PI staining based cytometry (reference value: 65.2%); type: functional
How it was run: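 Cells were treated for 24 h, then fixed in 75% ethanol at -20 °C overnight. RNA was digested with 0.2 mg/mL RNase A for 30 min at 37 °C. Cells were stained with 50 µg/mL PI for 30 min in the dark, and DNA content was read by flow cytometry.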

HCT-116 [6] = experiment: Induction of apoptosis in human HCT116 cells assessed as necrotic cells level incubated for 48 hrs by Annexin V-FITC/PI staining based cytometry (reference value: 0.2%); type: functional
HCT-116 [7] = experiment: Induction of apoptosis in human HCT116 cells assessed as early apoptotic cells level pre-incubated with 20 uM pan-caspase inhibitor Z-VAD-FMK for 5 hrs followed by compound addition and further incubated for 48 hrs by Annexin V-FITC/PI staining based cytometry (reference value: 1.1%); type: functional; parameters: scale not given: the % may be the effect or the level left
HCT-116 [8] = experiment: Induction of apoptosis in human HCT116 cells assessed as late apoptotic cells level pre-incubated with 20 uM pan-caspase inhibitor Z-VAD-FMK for 5 hrs followed by compound addition and further incubated for 48 hrs by Annexin V-FITC/PI staining based cytometry (reference value: 0.0%); type: functional; parameters: scale not given: the % may be the effect or the level left
HCT-116 [9] = experiment: Induction of apoptosis in human HCT116 cells assessed as necrotic cells level pre-incubated with 20 uM pan-caspase inhibitor Z-VAD-FMK for 5 hrs followed by compound addition and further incubated for 48 hrs by Annexin V-FITC/PI staining based cytometry (reference value: 0.2%); type: functional; parameters: scale not given: the % may be the effect or the level left
HCT-116 [10] = experiment: Induction of apoptosis in Bax-/- human HCT116 cells assessed as increase in cleaved PARP level at 4 to 16 uM by Western blot method; type: functional, cell-based
How it was run: (§2)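 Lysates were made in SDS buffer (2% SDS, 50 mM Tris-HCl pH 6.8) and quantified by BCA. Equal protein was run on 10% SDS-PAGE and transferred to PVDF. Membranes were blocked in 5% milk, probed overnight at 4 °C for cleaved PARP (1:1000) with GAPDH (1:5000), and detected with HRP secondary antibody and ECL.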

HCT-116 [11] = experiment: Induction of apoptosis in p53-/- human HCT116 cells assessed as viable cells level at 4 uM incubated for 48 hrs by Annexin V-FITC/PI staining based cytometry (reference value: 96.2%); type: functional
How it was run: (§3)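 HCT116 p53-/- cells (Vogelstein line) in McCoy's 5A with 10% FBS, 37 °C, 5% CO2. Seeded at 5×10^5 in 6-well plates, treated with vehicle or 4 μM at 80% confluence. After treatment, trypsinised, washed twice in ice-cold PBS pH 7.4, and stained in binding buffer with Annexin V-FITC and PI for 15 min at room temperature in the dark. Read by flow cytometry.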

HCT-116 [12] = experiment: Induction of apoptosis in p53-/- human HCT116 cells assessed as necrotic cells level at 4 uM incubated for 48 hrs by Annexin V-FITC/PI staining based cytometry (reference value: 0.8%); type: functional; how it was run: as §3
HCT-116 [13] = experiment: Induction of apoptosis in Bax-/- human HCT116 cells assessed as early apoptotic cells level at 4 uM incubated for 48 hrs by Annexin V-FITC/PI staining based cytometry (reference value: 4.4%); type: functional
How it was run: (§4)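 Cells were plated at 5×10^5 per well and treated once 80% confluent. After trypsinisation and two washes in ice-cold PBS (pH 7.4), cells were stained with Annexin V-FITC and PI for 15 min at room temperature in the dark. Analysis was by flow cytometry. The legend gives vehicle or 4 µM for the p53-/- and Bax-/- lines.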

HCT-116 [14] = experiment: Induction of apoptosis in Bax-/- human HCT116 cells assessed as late apoptotic cells level at 4 uM incubated for 48 hrs by Annexin V-FITC/PI staining based cytometry (reference value: 0.2%); type: functional; how it was run: as §4
HCT-116 [15] = experiment: Induction of apoptosis in Bax-/- human HCT116 cells assessed as necrotic cells level at 4 uM incubated for 48 hrs by Annexin V-FITC/PI staining based cytometry (reference value: 0.3%); type: functional; how it was run: as §4
HCT-116 [16] = experiment: Cytotoxicity against p53-/- human HCT116 cells assessed as reduction in cell viability incubated for 24 hrs by CCK8 assay; type: functional, cell-based; how it was run: as §1
HCT-116 [17] = experiment: Inhibition of colony formation of p53-/- human HCT116 cells at 4 to 16 uM incubated for 24 hrs by crystal violet staining based photography; type: functional, cell-based
How it was run: (§5)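 Cells (HCT116, RKO, HCT116 p53-/-, HCT116 Bax-/-) seeded at 300 per well in 12-well plates for 48 h, then treated 24 h. Drug medium replaced with fresh medium; about 10 days later colonies stained 15 min with crystal violet, photographed and counted. Run in triplicate.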

HCT-116 [18] = experiment: Inhibition of colony formation of human HCT116 cells incubated for 24 hrs and measured after 10 days post dose in fresh medium by crystal violet staining based photography; type: functional, cell-based; how it was run: as §5
HCT-116 [19] = experiment: Induction of apoptosis in human HCT116 cells assessed as increase in cleaved PARP level at 4 to 8 uM incubated for 24 hrs by Western blot method; type: functional, cell-based; how it was run: as §2

CCN(CC)CCCNC(=O)c1cn(CCCc2ccccc2)c2cc(Cl)ccc2c1=O.Cl was tested, and the IC50 (BGC-823) was 4.92 µM, the IC50 (RKO) was 4.87 µM and the “growth inhibition (GI)” value (RKO) was “Dose-dependent effect”. For the same molecule, the Activity (HCT-116 [1]) was 52.7%, the Activity (HCT-116 [2]) was 38.2% and the Activity (HCT-116 [3]) was 4.8%. It also gave an Activity (HCT-116 [4]) of 4.3%, an Activity (HCT-116 [5]) of 42.4% and an Activity (HCT-116 [6]) of 4.6%. It also gave an Activity (HCT-116 [7]) of 14.2%, an Activity (HCT-116 [8]) of 2% and an Activity (HCT-116 [9]) of 3.5%. The Activity (HCT-116 [10]) was “Active”, the Activity (HCT-116 [11]) was 72.1% and the Activity (HCT-116 [12]) was 1.8%. The Activity (HCT-116 [13]) was 25.6%, the Activity (HCT-116 [14]) was 0.8% and the Activity (HCT-116 [15]) was 2.1%. For the same molecule, the Activity (HCT-116 [16]) was “Dose-dependent effect”, the inhibition (HCT-116 [17]) was “Active” and the inhibition (HCT-116 [18]) was “Dose-dependent effect”. For the same molecule, the Activity (HCT-116 [19]) was “Active”.
